Source: ChEMBL document CHEMBL1667795, “Phosphonic pseudopeptides as human neutrophil elastase inhibitors--a combinatorial approach” (Bioorg Med Chem, 2011)
The source made the active and inactive calls. No cut-off for these calls is given here.

Key:
[1] = Inhibition of trypsin at 2.5 uM after 30 mins relative to control
How it was run: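 Trypsin (final 2.5 nM) preincubated 30 min at 37 °C with 2.5 µM inhibitor in 0.1 M HEPES, 0.01 M CaCl2, pH 7.5. Bzl-Arg-AFC added, fluorescence read at Ex 380/Em 505 nm. Percent inhibition relative to the control sample.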

[2] = target: T1, Neutrophil elastase (Homo sapiens) (UniProt P08246); assay: Inhibition of human neutrophil elastase after 15 mins
T1 sequence (whole entry): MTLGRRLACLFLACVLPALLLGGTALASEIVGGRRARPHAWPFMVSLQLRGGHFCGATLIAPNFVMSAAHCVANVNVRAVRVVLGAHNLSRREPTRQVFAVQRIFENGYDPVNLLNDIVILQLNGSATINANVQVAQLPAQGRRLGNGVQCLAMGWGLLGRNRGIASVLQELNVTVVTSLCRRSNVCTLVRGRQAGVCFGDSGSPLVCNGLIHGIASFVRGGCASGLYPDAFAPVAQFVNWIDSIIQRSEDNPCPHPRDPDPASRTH

[3] = Inhibition of chymotrypsin at 2.5 uM after 30 mins relative to control
How it was run: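 Suc-Ala-Ala-Pro-Phe-AMC then added, fluorescence read at Ex 350/Em 460 nm. Inhibition given as percent of enzyme activity relative to the control sample.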

[4] = Cytotoxicity against HGF at 250 uM after 48 hrs by MTT assay; assay type: cell-based; details: human, HGF cells; read-out: INH
How it was run: (§1)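 Human gingival fibroblasts isolated from healthy gingival biopsies, grown in DMEM with 10% FBS, glutamine and penicillin/streptomycin at 37 °C, 5% CO2. Seeded 1 × 10^4 cells/well, attached overnight, then exposed 48 h to inhibitor diluted in medium from DMSO stocks; DMSO-only controls. MTT read at 570 nm, viability expressed as percent of untreated control.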

[5] = Cytotoxicity against HGF at 500 uM after 48 hrs by MTT assay; assay type: cell-based; details: human; how it was run: as §1
A549 [6] = assay: Cytotoxicity against human A549 cells at 125 to 500 uM after 48 hrs by MTT assay; assay type: functional
How it was run: (§2)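 A549 lung cancer cells kept at 37 °C, 5% CO2, harvested by trypsinization and PBS wash. Seeded 1 × 10^4 cells/well, attached overnight, then 48 h with inhibitor diluted in medium from DMSO stocks; DMSO-only controls. MTT absorbance at 570 nm, growth as percent of untreated control, mean ± one SD.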

A549 [7] = assay: Cytotoxicity against human A549 cells at 250 uM after 48 hrs by MTT assay; assay type: functional; details: A549, 48 h; how it was run: as §2
A549 [8] = assay: Cytotoxicity against human A549 cells at 500 uM after 48 hrs by MTT assay; assay type: functional; details: A549, 48 h; how it was run: as §2

| SMILES | inhibition [1] | kinact/Ki (second-order inactivation rate constant) [2] [M⁻¹ s⁻¹] | inhibition [3] | cytotoxicity at 48 h, 250 µM [4] [%] | Activity [5] | inhibition (INH) (A549 [6]) [%] | inhibition at 250 µM (A549 [7]) [%] | inhibition at 500 µM (A549 [8]) [%] |
| --- | --- | --- | --- | --- | --- | --- | --- | --- |
| CCCCN(C(=O)CNC(=O)OCc1ccccc1)[C@@H](CCc1ccccc1)C(=O)N[C@H](C(C)C)P(=O)(Oc1ccc(SC)cc1)Oc1ccc(SC)cc1 | inactive | 1420 | 15% | 10 | Toxic | 50 | 70 | – |
| CSCC[C@H](NC(=O)OCc1ccccc1)C(=O)O[C@@H](CCc1ccccc1)C(=O)N[C@H](C(C)C)P(=O)(Oc1ccc(Cl)cc1)Oc1ccc(Cl)cc1 | inactive | 1620 | inactive | – | – | – | – | – |
| CSCC[C@H](NC(=O)OCc1ccccc1)C(=O)O[C@@H](CCSC)C(=O)N[C@H](C(C)C)P(=O)(Oc1ccc(SC)cc1)Oc1ccc(SC)cc1 | inactive | 5900 | 14% | – | – | – | – | – |
| CCCCCC(=O)N1CCN([C@@H](CCSC)C(=O)N[C@H](C(C)C)P(=O)(Oc2ccc(SC)cc2)Oc2ccc(SC)cc2)CC1 | inactive | 140 | – | – | – | – | – | – |
| CSCC[C@H](NC(=O)OCc1ccccc1)C(=O)O[C@@H](CCc1ccccc1)C(=O)N[C@H](C(C)C)P(=O)(Oc1ccc(SC)cc1)Oc1ccc(SC)cc1 | inactive | 765 | inactive | – | – | – | – | – |
| CSCC[C@H](NC(=O)OCc1ccccc1)C(=O)O[C@H](C(=O)N[C@H](C(C)C)P(=O)(Oc1ccc(Cl)cc1)Oc1ccc(Cl)cc1)C(C)C | inactive | 20500 | 15% | – | – | – | – | – |
| CCCCCC(=O)N1CCN([C@H](C(=O)N[C@H](C(C)C)P(=O)(Oc2ccc(SC)cc2)Oc2ccc(SC)cc2)c2ccc(OC)c(OC)c2)CC1 | inactive | 125 | inactive | – | – | – | – | – |
| CCCCCC(=O)N1CCN([C@H](C(=O)N[C@H](C(C)C)P(=O)(Oc2ccc(SC)cc2)Oc2ccc(SC)cc2)c2ccc([N+](=O)[O-])cc2)CC1 | inactive | 140 | inactive | – | – | – | – | – |
| COc1ccc([C@H](OC(=O)[C@H](CCSC)NC(=O)OCc2ccccc2)C(=O)N[C@H](C(C)C)P(=O)(Oc2ccc(Cl)cc2)Oc2ccc(Cl)cc2)cc1OC | inactive | 165 | 21% | – | – | – | – | – |
| COc1ccc([C@H](OC(=O)[C@H](CCSC)NC(=O)OCc2ccccc2)C(=O)N[C@H](C(C)C)P(=O)(Oc2ccc(SC)cc2)Oc2ccc(SC)cc2)cc1OC | inactive | 3800 | 22% | – | – | – | – | – |
| CSCC[C@H](NC(=O)OCc1ccccc1)C(=O)O[C@H](C(=O)N[C@H](C(C)C)P(=O)(Oc1ccc(SC)cc1)Oc1ccc(SC)cc1)c1ccc([N+](=O)[O-])cc1 | inactive | 430 | inactive | – | – | – | – | – |
| CSCC[C@H](NC(=O)OCc1ccccc1)C(=O)O[C@@H](CC(C)C)C(=O)N[C@H](C(C)C)P(=O)(Oc1ccc(Cl)cc1)Oc1ccc(Cl)cc1 | inactive | 7250 | inactive | – | – | – | – | 75 |
| CSCC[C@H](NC(=O)OCc1ccccc1)C(=O)O[C@H](C(=O)N[C@H](C(C)C)P(=O)(Oc1ccc(Cl)cc1)Oc1ccc(Cl)cc1)c1ccc(F)cc1 | inactive | 215 | 16% | – | – | – | – | – |
| CCCCCC(=O)N1CCN([C@H](C(=O)N[C@H](C(C)C)P(=O)(Oc2ccc(SC)cc2)Oc2ccc(SC)cc2)c2ccc(F)cc2)CC1 | inactive | 330 | inactive | – | – | – | – | – |
| CCCCN(C(=O)CNC(=O)OCc1ccccc1)[C@@H](CC(C)C)C(=O)N[C@H](C(C)C)P(=O)(Oc1ccc(SC)cc1)Oc1ccc(SC)cc1 | inactive | 145 | inactive | – | – | – | – | – |
| CSCC[C@H](NC(=O)OCc1ccccc1)C(=O)O[C@@H](CCSC)C(=O)N[C@H](C(C)C)P(=O)(Oc1ccc(Cl)cc1)Oc1ccc(Cl)cc1 | inactive | 40100 | inactive | – | – | – | 25 | 60 |
| CCCCN(C(=O)CNC(=O)OCc1ccccc1)[C@H](C(=O)N[C@H](C(C)C)P(=O)(Oc1ccc(SC)cc1)Oc1ccc(SC)cc1)C(C)C | inactive | 495 | 8% | – | – | – | – | – |
| CSCC[C@H](NC(=O)OCc1ccccc1)C(=O)O[C@@H](CC(C)C)C(=O)N[C@H](C(C)C)P(=O)(Oc1ccc(SC)cc1)Oc1ccc(SC)cc1 | inactive | 4400 | inactive | – | – | – | – | – |
| CSCC[C@H](NC(=O)OCc1ccccc1)C(=O)O[C@H](C(=O)N[C@H](C(C)C)P(=O)(Oc1ccc(SC)cc1)Oc1ccc(SC)cc1)C(C)C | inactive | 5050 | 15% | – | – | – | – | – |
| CCCCN(C(=O)CNC(=O)OCc1ccccc1)[C@@H](Cc1ccccc1)C(=O)N[C@H](C(C)C)P(=O)(Oc1ccc(SC)cc1)Oc1ccc(SC)cc1 | inactive | 1360 | 14% | – | – | – | – | – |
| CSCC[C@H](NC(=O)OCc1ccccc1)C(=O)O[C@H](C(=O)N[C@H](C(C)C)P(=O)(Oc1ccc(SC)cc1)Oc1ccc(SC)cc1)c1ccc(F)cc1 | inactive | 4850 | inactive | – | – | – | – | – |
| CSCC[C@H](NC(=O)OCc1ccccc1)C(=O)O[C@@H](Cc1ccccc1)C(=O)N[C@H](C(C)C)P(=O)(Oc1ccc(Cl)cc1)Oc1ccc(Cl)cc1 | inactive | 695 | inactive | – | – | – | – | – |
| CSCC[C@H](NC(=O)OCc1ccccc1)C(=O)O[C@H](C(=O)N[C@H](C(C)C)P(=O)(Oc1ccc(Cl)cc1)Oc1ccc(Cl)cc1)c1ccc([N+](=O)[O-])cc1 | inactive | 165 | inactive | – | – | – | – | – |
| CSCC[C@H](NC(=O)OCc1ccccc1)C(=O)O[C@@H](Cc1ccccc1)C(=O)N[C@H](C(C)C)P(=O)(Oc1ccc(SC)cc1)Oc1ccc(SC)cc1 | inactive | 605 | inactive | – | – | – | – | – |
